In paper PMC4929832 (Nature, 2016):

Legend:
[1] = molecular target: EPH-A5 (Homo sapiens, UniProt P54756); experiment: kinase panel; format: biochemical
[2] = molecular target: P70S6K1 (Homo sapiens, UniProt P23443); experiment: kinase panel; format: biochemical
[3] = molecular target: RIPK2 (Homo sapiens, UniProt O43353); experiment: kinase panel; format: biochemical
[4] = molecular target: BRSK2 (Homo sapiens, UniProt Q8IWQ3); experiment: kinase panel; format: biochemical
[5] = molecular target: ARK5 (Homo sapiens, UniProt O60285); experiment: kinase panel; format: biochemical
ARK5, sequence (O60285 whole entry): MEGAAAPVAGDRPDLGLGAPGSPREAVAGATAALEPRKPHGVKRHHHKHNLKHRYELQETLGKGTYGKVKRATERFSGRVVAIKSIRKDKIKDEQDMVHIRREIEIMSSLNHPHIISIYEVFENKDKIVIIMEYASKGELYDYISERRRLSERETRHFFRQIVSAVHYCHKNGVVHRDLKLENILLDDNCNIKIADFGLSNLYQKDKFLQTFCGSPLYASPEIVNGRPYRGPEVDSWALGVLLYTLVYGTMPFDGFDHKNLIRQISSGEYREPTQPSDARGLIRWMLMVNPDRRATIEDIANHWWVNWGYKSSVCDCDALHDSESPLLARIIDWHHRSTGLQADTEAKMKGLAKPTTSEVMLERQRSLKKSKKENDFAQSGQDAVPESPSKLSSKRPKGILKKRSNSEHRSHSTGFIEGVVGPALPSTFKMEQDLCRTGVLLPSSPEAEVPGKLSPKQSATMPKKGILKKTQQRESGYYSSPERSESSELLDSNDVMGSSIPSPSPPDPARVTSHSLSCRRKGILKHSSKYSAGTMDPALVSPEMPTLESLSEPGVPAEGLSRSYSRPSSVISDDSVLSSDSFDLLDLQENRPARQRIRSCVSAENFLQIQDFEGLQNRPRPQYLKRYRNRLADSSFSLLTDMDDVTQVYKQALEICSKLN

[6] = molecular target: MAPK3 (Homo sapiens, UniProt P27361); experiment: kinase panel; format: biochemical
[7] = molecular target: AURORA-C (Homo sapiens, UniProt Q9UQB9); experiment: kinase panel; format: biochemical
[8] = molecular target: GRK3 (Homo sapiens, UniProt P35626); experiment: kinase panel; format: biochemical
[9] = molecular target: YES (Homo sapiens, UniProt P07947); experiment: kinase panel; format: biochemical
[10] = molecular target: P38-BETA (Homo sapiens, UniProt Q15759); experiment: kinase panel; format: biochemical
[11] = molecular target: PAK4 (Homo sapiens, UniProt O96013); experiment: kinase panel; format: biochemical
[12] = molecular target: MSK1 (Homo sapiens, UniProt O75582); experiment: kinase panel; format: biochemical
[13] = molecular target: Phosphodiesterase 4D (Homo sapiens, UniProt Q08499); experiment: Phosphodiesterase 4D assay; format: biochemical
Phosphodiesterase 4D, sequence (Q08499 whole entry): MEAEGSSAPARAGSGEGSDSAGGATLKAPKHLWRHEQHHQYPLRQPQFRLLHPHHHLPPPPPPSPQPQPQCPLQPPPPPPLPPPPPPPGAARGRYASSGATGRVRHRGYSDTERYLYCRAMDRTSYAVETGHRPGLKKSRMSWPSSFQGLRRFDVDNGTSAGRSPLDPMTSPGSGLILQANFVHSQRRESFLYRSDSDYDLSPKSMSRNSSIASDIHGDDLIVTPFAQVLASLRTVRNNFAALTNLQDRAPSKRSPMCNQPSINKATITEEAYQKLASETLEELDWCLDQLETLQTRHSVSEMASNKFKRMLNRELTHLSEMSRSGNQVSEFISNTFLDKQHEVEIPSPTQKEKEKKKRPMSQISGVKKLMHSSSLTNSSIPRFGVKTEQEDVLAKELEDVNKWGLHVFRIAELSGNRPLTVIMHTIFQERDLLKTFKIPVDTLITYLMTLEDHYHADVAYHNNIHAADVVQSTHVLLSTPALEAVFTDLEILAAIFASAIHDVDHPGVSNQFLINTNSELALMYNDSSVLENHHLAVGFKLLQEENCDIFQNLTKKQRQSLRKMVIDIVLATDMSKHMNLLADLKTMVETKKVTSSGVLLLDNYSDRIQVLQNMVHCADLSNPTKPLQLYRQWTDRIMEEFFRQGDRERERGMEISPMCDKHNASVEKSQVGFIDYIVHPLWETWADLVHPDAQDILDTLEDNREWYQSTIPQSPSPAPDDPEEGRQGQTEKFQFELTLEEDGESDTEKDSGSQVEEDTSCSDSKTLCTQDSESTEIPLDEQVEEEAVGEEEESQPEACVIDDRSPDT

[14] = molecular target: P70S6K2 (Homo sapiens, UniProt Q9UBS0); experiment: kinase panel; format: biochemical
[15] = molecular target: SGK3 (Homo sapiens, UniProt Q96BR1); experiment: kinase panel; format: biochemical
[16] = molecular target: Progesterone Receptor (Homo sapiens, UniProt P06401); experiment: Progesterone Receptor antagonist assay; format: cell-based
[17] = molecular target: HIPK2 (Homo sapiens, UniProt Q9H2X6); experiment: kinase panel; format: biochemical
[18] = molecular target: ALK5 (Homo sapiens, UniProt P36897); experiment: kinase panel; format: biochemical
[19] = molecular target: MEK2 (Homo sapiens, UniProt P36507); experiment: kinase panel; format: biochemical
[20] = tested on: L858R/T790M/C797S mutant lung tumors (genetically engineered mice); experiment: Mouse efficacy study, tumor volume by MRI; format: in vivo; details: EAI045 and cetuximab
Summary of the method: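 Transgenic lung tumors were induced at 6 weeks of age: exon19del/T790M mice by doxycycline diet, L858R/T790M/C797S mice by intranasal Ad-Cre. The test compound in 10% NMP/90% PEG-300 was given at 60 mg/kg daily by oral gavage. […] MRI ran at baseline and every 2 weeks, and tumor volume was quantified in 3D at 4 weeks. Cohorts were non-blinded and not randomized.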

[21] = molecular target: TNK2 (Homo sapiens, UniProt Q07912); experiment: kinase panel; format: biochemical
[22] = molecular target: TTK (Homo sapiens, UniProt P33981); experiment: kinase panel; format: biochemical
[23] = tested on: H3255 cells; experiment: Proliferation assay; format: cell-based
Summary of the method: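 Cells were maintained in 10% FBS/RPMI with penicillin/streptomycin and plated at 500 cells/well in 10% FBS RPMI. Serially diluted test compound was pin-transferred. Viability was read after 3 days by CellTiter-Glo luminescence and normalized to 0.1% DMSO-treated cells and empty wells. EC50 was obtained by non-linear regression curve fitting.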

[24] = molecular target: MST1 (Homo sapiens, UniProt Q13043); experiment: kinase panel; format: biochemical
[25] = molecular target: PI3K-ALPHA (Homo sapiens, UniProt P42336); experiment: kinase panel; format: biochemical
[26] = Mouse pharmacokinetic studies; format: in vivo; details: 20 mg/kg
[27] = molecular target: DCAMKL2 (Homo sapiens, UniProt Q8N568); experiment: kinase panel; format: biochemical
[28] = molecular target: TXK (Homo sapiens, UniProt P42681); experiment: kinase panel; format: biochemical
TXK, sequence (P42681 whole entry): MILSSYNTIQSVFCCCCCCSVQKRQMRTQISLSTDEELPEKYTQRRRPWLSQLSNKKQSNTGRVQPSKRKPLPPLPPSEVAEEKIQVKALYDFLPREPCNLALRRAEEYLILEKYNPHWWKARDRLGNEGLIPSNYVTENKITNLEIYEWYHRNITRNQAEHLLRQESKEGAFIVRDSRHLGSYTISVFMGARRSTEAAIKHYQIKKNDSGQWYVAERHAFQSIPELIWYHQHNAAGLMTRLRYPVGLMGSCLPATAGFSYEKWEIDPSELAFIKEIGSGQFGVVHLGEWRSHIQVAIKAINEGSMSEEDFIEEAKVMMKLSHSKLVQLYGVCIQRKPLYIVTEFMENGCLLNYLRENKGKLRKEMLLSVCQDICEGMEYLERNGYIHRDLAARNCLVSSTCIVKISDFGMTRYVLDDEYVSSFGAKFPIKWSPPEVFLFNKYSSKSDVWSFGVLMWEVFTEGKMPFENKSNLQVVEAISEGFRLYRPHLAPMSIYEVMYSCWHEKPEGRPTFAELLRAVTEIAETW

[29] = molecular target: PDGFR-ALPHA (Homo sapiens, UniProt P16234); experiment: kinase panel; format: biochemical
[30] = molecular target: TNIK (Homo sapiens, UniProt Q9UKE5); experiment: kinase panel; format: biochemical
[31] = molecular target: TYRO3 (Homo sapiens, UniProt Q06418); experiment: kinase panel; format: biochemical
[32] = molecular target: KDR (Homo sapiens, UniProt P35968); experiment: kinase panel; format: biochemical
[33] = molecular target: Monoamine Oxidase A (Homo sapiens, UniProt P21397); experiment: Monoamine Oxidase A assay; format: biochemical
[34] = molecular target: DAPK1 (Homo sapiens, UniProt P53355); experiment: kinase panel; format: biochemical
DAPK1, sequence (P53355 whole entry): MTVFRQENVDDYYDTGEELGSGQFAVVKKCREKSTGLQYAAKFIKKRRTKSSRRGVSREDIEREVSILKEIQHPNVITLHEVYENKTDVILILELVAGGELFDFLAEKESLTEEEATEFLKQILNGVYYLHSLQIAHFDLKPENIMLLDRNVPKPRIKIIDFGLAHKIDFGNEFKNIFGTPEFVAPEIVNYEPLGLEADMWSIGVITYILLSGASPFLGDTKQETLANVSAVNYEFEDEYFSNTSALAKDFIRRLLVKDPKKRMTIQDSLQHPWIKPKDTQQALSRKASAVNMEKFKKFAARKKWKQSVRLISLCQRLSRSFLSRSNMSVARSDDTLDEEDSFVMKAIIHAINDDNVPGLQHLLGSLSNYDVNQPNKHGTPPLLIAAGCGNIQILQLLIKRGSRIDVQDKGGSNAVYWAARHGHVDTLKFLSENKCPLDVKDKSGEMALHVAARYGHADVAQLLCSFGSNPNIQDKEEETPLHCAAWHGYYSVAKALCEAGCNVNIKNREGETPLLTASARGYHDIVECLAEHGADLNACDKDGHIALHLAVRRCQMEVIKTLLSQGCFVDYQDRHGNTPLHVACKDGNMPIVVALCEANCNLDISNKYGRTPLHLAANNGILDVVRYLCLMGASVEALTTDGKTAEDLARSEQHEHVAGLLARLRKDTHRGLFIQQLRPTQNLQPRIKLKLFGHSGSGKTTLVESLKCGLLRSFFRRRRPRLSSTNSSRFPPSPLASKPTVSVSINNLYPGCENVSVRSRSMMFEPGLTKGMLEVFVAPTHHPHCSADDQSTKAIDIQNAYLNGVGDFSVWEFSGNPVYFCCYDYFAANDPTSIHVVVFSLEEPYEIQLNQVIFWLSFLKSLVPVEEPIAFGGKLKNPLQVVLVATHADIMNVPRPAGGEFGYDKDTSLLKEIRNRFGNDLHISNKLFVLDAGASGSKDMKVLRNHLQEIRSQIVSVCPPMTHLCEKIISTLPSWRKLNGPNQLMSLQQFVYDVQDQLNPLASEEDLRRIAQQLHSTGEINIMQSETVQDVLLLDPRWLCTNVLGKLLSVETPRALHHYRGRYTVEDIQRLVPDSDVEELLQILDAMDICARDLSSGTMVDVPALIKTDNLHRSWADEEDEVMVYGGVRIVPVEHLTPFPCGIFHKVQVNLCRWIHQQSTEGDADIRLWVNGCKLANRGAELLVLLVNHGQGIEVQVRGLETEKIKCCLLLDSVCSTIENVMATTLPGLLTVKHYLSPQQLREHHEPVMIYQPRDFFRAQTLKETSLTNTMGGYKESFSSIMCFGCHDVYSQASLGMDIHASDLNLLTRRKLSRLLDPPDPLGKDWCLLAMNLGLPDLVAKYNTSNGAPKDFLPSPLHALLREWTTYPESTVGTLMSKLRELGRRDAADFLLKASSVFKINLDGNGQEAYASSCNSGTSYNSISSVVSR

[35] = molecular target: PIM3 (Homo sapiens, UniProt Q86V86); experiment: kinase panel; format: biochemical
[36] = molecular target: JAK2 (Homo sapiens, UniProt O60674); experiment: kinase panel; format: biochemical
[37] = molecular target: MSK2 (Homo sapiens, UniProt O75676); experiment: kinase panel; format: biochemical
[38] = molecular target: GRK7 (Homo sapiens, UniProt Q8WTQ7); experiment: kinase panel; format: biochemical
GRK7, sequence (Q8WTQ7 whole entry): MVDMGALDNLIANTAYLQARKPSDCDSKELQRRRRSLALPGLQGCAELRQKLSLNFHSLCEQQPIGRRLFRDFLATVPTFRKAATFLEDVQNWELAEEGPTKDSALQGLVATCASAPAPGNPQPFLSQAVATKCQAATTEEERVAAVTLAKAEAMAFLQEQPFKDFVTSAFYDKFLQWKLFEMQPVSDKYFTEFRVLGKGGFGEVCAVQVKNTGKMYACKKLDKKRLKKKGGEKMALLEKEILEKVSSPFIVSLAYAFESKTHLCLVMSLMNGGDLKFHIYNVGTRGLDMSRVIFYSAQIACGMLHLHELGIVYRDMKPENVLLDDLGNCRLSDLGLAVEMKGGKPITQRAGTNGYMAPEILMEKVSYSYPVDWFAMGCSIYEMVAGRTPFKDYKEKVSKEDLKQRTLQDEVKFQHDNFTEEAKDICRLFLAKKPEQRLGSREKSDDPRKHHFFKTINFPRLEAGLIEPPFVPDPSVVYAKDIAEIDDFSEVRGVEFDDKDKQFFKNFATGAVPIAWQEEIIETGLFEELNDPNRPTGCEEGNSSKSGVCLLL

[39] = molecular target: ARG (Homo sapiens, UniProt P42684); experiment: kinase panel; format: biochemical
[40] = molecular target: PRKD1 (Homo sapiens, UniProt Q15139); experiment: kinase panel; format: biochemical
PRKD1, sequence (Q15139 whole entry): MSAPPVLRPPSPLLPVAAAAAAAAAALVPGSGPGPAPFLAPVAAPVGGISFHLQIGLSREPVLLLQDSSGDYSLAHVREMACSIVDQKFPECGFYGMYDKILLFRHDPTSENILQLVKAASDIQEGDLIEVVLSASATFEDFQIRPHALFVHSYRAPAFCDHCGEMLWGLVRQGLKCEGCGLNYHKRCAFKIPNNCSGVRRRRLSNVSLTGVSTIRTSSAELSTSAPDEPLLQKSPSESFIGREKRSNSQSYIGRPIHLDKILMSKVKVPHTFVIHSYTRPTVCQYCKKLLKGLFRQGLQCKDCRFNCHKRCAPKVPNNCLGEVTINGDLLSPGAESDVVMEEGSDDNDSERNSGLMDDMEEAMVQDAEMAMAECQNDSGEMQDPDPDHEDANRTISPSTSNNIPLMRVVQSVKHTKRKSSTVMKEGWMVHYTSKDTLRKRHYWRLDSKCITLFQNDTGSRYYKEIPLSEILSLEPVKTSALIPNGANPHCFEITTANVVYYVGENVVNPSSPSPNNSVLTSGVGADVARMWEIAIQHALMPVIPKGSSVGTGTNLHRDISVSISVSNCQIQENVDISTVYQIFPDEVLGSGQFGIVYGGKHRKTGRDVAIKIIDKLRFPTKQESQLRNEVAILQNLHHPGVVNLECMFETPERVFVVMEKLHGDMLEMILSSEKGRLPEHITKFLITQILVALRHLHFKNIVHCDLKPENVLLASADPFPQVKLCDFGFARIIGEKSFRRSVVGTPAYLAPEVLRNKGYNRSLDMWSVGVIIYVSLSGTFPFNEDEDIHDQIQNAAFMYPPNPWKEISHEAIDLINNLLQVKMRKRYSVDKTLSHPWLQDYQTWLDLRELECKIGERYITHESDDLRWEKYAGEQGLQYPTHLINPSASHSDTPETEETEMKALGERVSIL

O=C(Nc1nccs1)C(c1cc(F)ccc1O)N1Cc2ccccc2C1=O (stereo not drawn) [EAI045, 2-(5-fluoro-2-hydroxyphenyl)-2-(1-oxo-2,3-dihydro-1H-isoindol-2-yl)-N-(1,3-thiazol-2-yl)acetamide]
2%: inhibition at 1 µM [17] | inhibition at 1 µM [21] | inhibition at 1 µM [36] | inhibition at 1 µM [37] | inhibition at 1 µM [39]
0.57 µM: maximal plasma concentration [26]
0%: inhibition at 1 µM [2] | inhibition at 1 µM [3] | inhibition at 1 µM [4] | inhibition at 1 µM [5] | inhibition at 1 µM [6] | inhibition at 1 µM [7] | inhibition at 1 µM [8] | inhibition at 1 µM [9] | inhibition at 1 µM [10] | inhibition at 1 µM [11] | inhibition at 1 µM [12] | inhibition at 1 µM [14] | inhibition at 1 µM [15] | inhibition at 1 µM [18] | inhibition at 1 µM [19] | inhibition at 1 µM [22] | inhibition at 1 µM [24] | inhibition at 1 µM [25] | inhibition at 1 µM [27] | inhibition at 1 µM [28] | inhibition at 1 µM [29] | inhibition at 1 µM [30] | inhibition at 1 µM [31] | inhibition at 1 µM [32] | inhibition at 1 µM [34] | inhibition at 1 µM [38] | inhibition at 1 µM [40]
2.15 h: half-life ([26]; plasma, oral)
1%: inhibition at 1 µM [35]
> 10 µM: EC50 ([23]; Homo sapiens, NCI-H3255, 72 h, read-out: EC50 Proliferation)
marked tumor shrinkage: tumor response [20]
4%: inhibition at 1 µM [1]
no anti-proliferative effect: anti-proliferative effect ([23]; H3255, concentrations as high as 10 μM)
> 30 µM: IC50 [13] | IC50 [16] | IC50 [33]
